Results published in ChEMBL document CHEMBL3351394 (J Med Chem, 2014).
Active and inactive are the calls of the source. The rule behind the calls is not given here.

Columns and labels:
Type in all cases: cell-based
[1] = target: T1, Bile acid receptor (Homo sapiens, UniProt Q96RI1); experiment: Agonist activity at human FXR expressed in human HeLa cells assessed as receptor activation by BSEP promoter-driven firefly luciferase reporter gene assay
T1 sequence (Q96RI1 whole entry): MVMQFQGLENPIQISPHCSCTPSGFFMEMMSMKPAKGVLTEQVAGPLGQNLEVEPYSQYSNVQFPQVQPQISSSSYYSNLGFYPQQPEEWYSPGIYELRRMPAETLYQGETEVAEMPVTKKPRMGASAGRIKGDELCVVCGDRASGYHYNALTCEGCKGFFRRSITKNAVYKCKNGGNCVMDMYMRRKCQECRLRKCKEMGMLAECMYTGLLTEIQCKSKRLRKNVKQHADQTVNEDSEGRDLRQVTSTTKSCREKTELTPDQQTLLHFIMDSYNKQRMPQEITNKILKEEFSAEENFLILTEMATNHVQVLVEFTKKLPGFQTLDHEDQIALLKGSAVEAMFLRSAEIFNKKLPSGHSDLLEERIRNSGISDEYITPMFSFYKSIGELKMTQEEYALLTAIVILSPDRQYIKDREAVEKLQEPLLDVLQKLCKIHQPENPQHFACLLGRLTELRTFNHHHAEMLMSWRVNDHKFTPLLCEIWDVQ

[2] = target: T2, Bile acid receptor (Homo sapiens) (UniProt Q96RI1); experiment: Agonist activity at human FXR expressed in human HeLa cells assessed as receptor activation at 30 uM by BSEP promoter-driven firefly luciferase reporter gene assay relative to 3 uM GW4064
T2 sequence (whole entry): T1 sequence (Q96RI1 whole entry)
Outline: (§1)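 HeLa cells were calcium-phosphate transfected with pcDNA3-hFXR, pSG5-hRXR, a BSEP-promoter firefly luciferase (BSEP-pGL3) and pRL-SV40, then kept in 0.5% charcoal-stripped FCS. 24 h post-transfection, compound in 0.1% DMSO was added for 24 h; in antagonist mode it was given in competition with GW4064. Dual-luciferase firefly/renilla RLU gave fold over untreated and activity relative to 3 μM GW4064. Triplicate wells, ≥3 independent runs.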

[3] = target: T1, Bile acid receptor; experiment: Antagonist activity at human FXR expressed in human HeLa cells assessed as inhibition of receptor activation by BSEP promoter-driven firefly luciferase reporter gene assay; outline: as §1
[4] = target: T2, Bile acid receptor (Homo sapiens); experiment: Antagonist activity at human FXR expressed in human HeLa cells assessed as inhibition of receptor activation by BSEP promoter-driven firefly luciferase reporter gene assay relative to untreated control; conditions: concentration not given here; outline: as §1
[5] = target: T2, Bile acid receptor (Homo sapiens); experiment: Agonist activity at FXR in human HepG2 cells assessed as induction of BSEP mrNA expression at 3 uM by quantitative PCR method
Outline: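 HepG2 cells were seeded at 2 × 10⁶ per well. After 24 h they were switched to MEM with 1% charcoal-stripped FCS, and 24 h later dosed with compound (0.1, 0.3, 1, 3, 10 μM; 0.1% DMSO final) for 24 h. Total RNA was reverse transcribed and analysed by qPCR, GAPDH-normalized, ΔΔCt method. Samples were run in duplicate in ≥4 independent experiments.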

Compound | EC50 ([1]; read-out: EC50) | also measured
CC(C)(C)c1ccc(C(=O)Nc2ccccc2C(=O)Nc2cccc(C(N)=O)c2)cc1 | 74 nM | –
Cc1ccc(C(=O)Nc2ccc(C)c(C(=O)O)c2)c(NC(=O)c2ccc(C(C)(C)C)cc2)c1 | 43 nM | –
CC(C)(C)c1ccc(C(=O)Nc2cccc(Cl)c2C(=O)Nc2cccc(C(=O)O)c2)cc1 | – | Activity [2]: inactive
Cc1ccc(NC(=O)c2ccccc2NC(=O)c2ccc(C(C)(C)C)cc2)cc1C(=O)O | 45 nM | –
CC(C)(C)c1ccc(C(=O)Nc2cc(Cl)ccc2C(=O)Nc2cccc(C(=O)O)c2)cc1 | 47 nM | –
O=C(Cc1ccccc1)Nc1ccccc1C(=O)Nc1cccc(C(=O)O)c1 | – | Activity [2]: inactive
COc1ccc(NC(=O)c2ccc(C(C)(C)C)cc2)c(C(=O)Nc2cccc(C(=O)O)c2)c1 | – | Activity [2]: inactive; IC50 [3]: 15100 nM; inhibition [4]: 10%
COc1ccc(NC(=O)c2ccccc2NC(=O)c2ccc(C(C)(C)C)cc2)cc1OC | 71 nM | –
COc1cccc(NC(=O)c2ccccc2NC(=O)c2ccc(C(C)(C)C)cc2)c1 | 380 nM | –
COc1ccc(C(=O)O)cc1NC(=O)c1ccccc1NC(=O)c1ccc(C(C)(C)C)cc1 | 4700 nM | –
COc1ccc(C(=O)Nc2ccc(C)c(C(=O)O)c2)c(NC(=O)c2ccc(C(C)(C)C)cc2)c1 | 87 nM | –
CC(C)(C)c1ccc(C(=O)Nc2ccccc2C(=O)Nc2cc(C(=O)O)ccc2Cl)cc1 | 1100 nM | –
CC(C)(C)c1ccc(C(=O)Nc2ccccc2C(=O)Nc2ccc(Cl)c(C(=O)O)c2)cc1 | 280 nM | –
Nc1ccccc1C(=O)Nc1cccc(C(=O)O)c1 | – | Activity [2]: inactive
O=C(/C=C/c1ccccc1)Nc1ccccc1C(=O)Nc1cccc(C(=O)O)c1 | 5200 nM | –
CC(C)(C)c1ccc(C(=O)Nc2ccccc2C(=O)Nc2cccc(C(=O)O)c2)cc1 | 280 nM | –
CC(=O)c1cccc(NC(=O)c2ccccc2NC(=O)c2ccc(C(C)(C)C)cc2)c1 | 480 nM | –
COc1ccc(NC(=O)c2ccccc2NC(=O)c2ccc(C(C)(C)C)cc2)cc1C(=O)O | 47 nM | –
CC(C)(C)c1ccc(C(=O)Nc2ccccc2C(=O)Nc2cccc(-c3nnn[nH]3)c2)cc1 | 2900 nM | –
Cc1ccc(C(=O)Nc2cccc(C(=O)O)c2)c(NC(=O)c2ccc(C(C)(C)C)cc2)c1 | 61 nM | –
CC(C)(C)c1ccc(C(=O)Nc2ccc(Cl)cc2C(=O)Nc2cccc(C(=O)O)c2)cc1 | – | IC50 [3]: 12300 nM; inhibition [4]: 15%
CC(C)(C)c1ccc(C(=O)Nc2cc([N+](=O)[O-])ccc2C(=O)Nc2cccc(C(=O)O)c2)cc1 | – | Activity [2]: inactive

Compound | EC50 ([1]; read-out: EC50) | also measured
COc1cc(NC(=O)c2ccccc2NC(=O)c2ccc(C(C)(C)C)cc2)cc(OC)c1OC | – | Activity [2]: inactive
Cc1ccc(C(=O)O)cc1NC(=O)c1ccccc1NC(=O)c1ccc(C(C)(C)C)cc1 | – | Activity [2]: inactive
Cc1c(NC(=O)c2ccccc2NC(=O)c2ccc(C(C)(C)C)cc2)cccc1C(=O)O | 42 nM | –
CC(C)c1onc(-c2c(Cl)cccc2Cl)c1COc1ccc(/C=C/c2cccc(C(=O)O)c2)c(Cl)c1 | – | Activity [5]: 1520%
Cc1ccc(NC(=O)c2ccc(Cl)cc2NC(=O)c2ccc(C(C)(C)C)cc2)cc1C(=O)O | 110 nM | –
CC(C)(C)c1ccc(C(=O)Nc2ccccc2C(=O)Nc2ccc(Br)c(C(=O)O)c2)cc1 | 150 nM | –
O=C(O)c1cccc(NC(=O)c2ccccc2NC(=O)c2ccc(C(F)(F)F)cc2)c1 | 6900 nM | –
O=C(O)c1cccc(NC(=O)c2ccccc2NC(=O)c2ccc(C(F)(F)F)c(F)c2)c1 | 5000 nM | –
CC(C)(C)c1ccc(C(=O)Nc2ccccc2C(=O)Nc2ccc([N+](=O)[O-])c(C(=O)O)c2)cc1 | – | Activity [2]: inactive
CC(C)(C)c1ccc(C(=O)Nc2ccccc2C(=O)Nc2cccc(C#N)c2)cc1 | 230 nM | –
O=C(O)c1cccc(NC(=O)c2ccccc2NC(=O)c2ccc(Br)cc2)c1 | 3700 nM | –
O=C(O)c1cccc(NC(=O)c2ccccc2NC(=O)c2ccc3c(c2)OCCO3)c1 | 4900 nM | –
CC(C)(C)c1ccc(C(=O)Nc2ccccc2C(=O)Nc2cccc(CC(=O)O)c2)cc1 | 420 nM | –
CC(C)(C)c1ccc(C(=O)Nc2ccccc2C(=O)Nc2cccc(CCC(=O)O)c2)cc1 | 64 nM | –
CC(C)(C)c1ccc(C(=O)Nc2ccccc2C(=O)Nc2cc(C(=O)O)ccc2F)cc1 | 480 nM | –
O=C(O)c1cccc(NC(=O)c2ccccc2NC(=O)c2ccc3c(c2)OCO3)c1 | 10000 nM | –
CC(C)(C)c1ccc(C(=O)Nc2cc(Br)ccc2C(=O)Nc2cccc(C(=O)O)c2)cc1 | 48 nM | –
CC(C)(C)c1ccc(NC(=O)c2ccccc2NC(=O)c2cccc(C(=O)O)c2)cc1 | – | EC50 ([1]; hela): Not Active
O=C(O)c1cccc(NC(=O)c2ccccc2NC(=O)c2cc(C(F)(F)F)cc(C(F)(F)F)c2)c1 | – | Activity [2]: inactive
CC(C)(C)c1ccc(C(=O)Nc2c(Cl)cccc2C(=O)Nc2cccc(C(=O)O)c2)cc1 | – | Activity [2]: inactive
CSc1cccc(NC(=O)c2ccccc2NC(=O)c2ccc(C(C)(C)C)cc2)c1 | 200 nM | –
